Source: publication PMC4478078 (Biochemistry, 2015)
Where a chain is given by its changes, count along the chain named.

Assays:
[1] = tested on: HRI (heme-regulated eukaryotic initiation factor 2α kinase); conditions: cited from earlier work
[2] = target: T1, HO2tail(C282A)^R (Homo sapiens, UniProt P30519, C282A); experiment: Fe^3+-heme off rate, apo-H64Y/V68F-myoglobin assay, HO2tail; type: binding; conditions: 2 μM heme-bound protein, 20 μM apo-H64Y/V68F-myoglobin, 20 °C
T1 sequence (P30519 213-288 C282A): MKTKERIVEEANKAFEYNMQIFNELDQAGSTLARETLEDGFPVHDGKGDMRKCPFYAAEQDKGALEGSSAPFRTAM
How it was run: (§1)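 Disulfide-reduced (TCEP) heme-loaded protein, freed of unbound heme, at 2 μM was mixed with 20 μM apo-H64Y/V68F-myoglobin in 50 mM Tris pH 8.0, 50 mM KCl. Apomyoglobin was prepared by methyl ethyl ketone extraction, dialysed against Tris pH 7.4 with 150 mM KCl, and quantified at 280 nm. Spectra were recorded over time at 20 °C, following the absorbance rise at 600 from heme scavenging.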

[3] = target: T2, HO2sol^R (Homo sapiens, UniProt P30519); experiment: Pyridine hemochrome assay of bound heme, HO2sol^R; type: binding; conditions: after 5-fold excess Fe^3+-heme and removal of unbound heme
T2 sequence (P30519 1-288): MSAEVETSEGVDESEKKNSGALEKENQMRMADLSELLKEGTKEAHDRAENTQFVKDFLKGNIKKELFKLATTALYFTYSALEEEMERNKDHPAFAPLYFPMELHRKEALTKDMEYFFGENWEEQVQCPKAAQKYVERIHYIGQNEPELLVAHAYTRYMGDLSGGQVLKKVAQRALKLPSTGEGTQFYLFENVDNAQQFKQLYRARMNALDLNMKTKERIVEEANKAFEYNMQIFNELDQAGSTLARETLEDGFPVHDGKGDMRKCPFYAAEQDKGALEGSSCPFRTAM
How it was run: (§2)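 Protein was reduced with a 25-fold molar excess of TCEP for 1 h anaerobically, desalted into anaerobic 50 mM Tris pH 8.0, 50 mM KCl, then incubated 1 h with excess Fe3+-heme (5-fold molar excess in the general method). The heme stock contained 15% DMSO and 0.1 M NaOH, was filtered and quantified at 385 nm. Unbound heme was removed on a desalting column. Bound heme was measured by pyridine hemochrome (Δε556 28.32 mM−1 cm−1).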

[4] = tested on: HO2tail^R; experiment: Pyridine hemochrome assay of bound heme, HO2tail^R; type: binding, human; conditions: after 5-fold excess Fe^3+-heme and removal of unbound heme
How it was run: as §2

[5] = tested on: HO2sol^R (human HO2 residues 1–288, disulfide-reduced); experiment: Fe^3+-heme off rate, apo-H64Y/V68F-myoglobin assay, HO2sol^R; type: binding; conditions: double-exponential, 20 °C
How it was run: as §1

[6] = target: T1, HO2tail(C282A)^R; experiment: Pyridine hemochrome assay of bound heme, HO2tail; type: binding; conditions: after excess Fe^3+-heme and removal of unbound heme
How it was run: as §2

[7] = target: T3, HO2tail(C282A)^R (human HO2 residues 213–288, disulfide-reduced) (Homo sapiens, UniProt P30519, C282A); experiment: Fe^3+-heme difference titration with HO2tail; type: binding; conditions: read-out: Kd (titrations); 10 μM HO2tail(C282A)^R; 50 mM Tris pH 8.0, 50 mM KCl, 20 °C, anaerobic
T3 sequence (P30519 213-288 C282A): T1 sequence (P30519 213-288 C282A)

[8] = target: T2, HO2sol^R; experiment: Fe^3+-heme on rate, anaerobic stopped flow, HO2sol^R; conditions: 406 nm, 20 °C, per observable binding site (two per monomer)
How it was run: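 TCEP-reduced apoprotein at various concentrations was mixed with Fe3+-heme in anaerobic 50 mM Tris pH 8.0, 50 mM KCl by stopped-flow within an anaerobic chamber at 20 °C, monitored at 406 nm. Each kobs is an average of 5–7 traces fit to a single exponential. kobs was plotted against the concentration of observable binding sites and fit to eq 1; k′heme ≈ kcoord/(k2/k1).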

[9] = target: T4, HO2tail(C265A)^R (human HO2 residues 213–288, disulfide-reduced) (Homo sapiens, UniProt P30519, C265A); experiment: Fe^3+-heme difference titration with HO2tail; type: binding; conditions: read-out: Kd (titrations); 6 μM HO2tail(C265A)^R; 50 mM Tris pH 8.0, 50 mM KCl, 20 °C, anaerobic
T4 sequence (P30519 213-288 C265A): T1 sequence (P30519 213-288 C282A) with C53A, A70C

[10] = tested on: HO2 tail at Cys265; experiment: Calculated dissociation equilibrium constant, HO2 tail at Cys265; type: binding, human
[11] = target: T5, HO2core (Homo sapiens, UniProt P30519); experiment: Fe^3+-heme on rate, anaerobic stopped flow, HO2core; type: binding
T5 sequence (P30519 1-248): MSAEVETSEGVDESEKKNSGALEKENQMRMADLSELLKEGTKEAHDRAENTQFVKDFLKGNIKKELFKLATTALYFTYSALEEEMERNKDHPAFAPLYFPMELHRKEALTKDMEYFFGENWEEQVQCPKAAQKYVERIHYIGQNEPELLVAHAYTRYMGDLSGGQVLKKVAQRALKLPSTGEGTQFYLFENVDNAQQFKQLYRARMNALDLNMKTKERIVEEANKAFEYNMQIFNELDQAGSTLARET
How it was run: (§3)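 Apoprotein at various concentrations was mixed with Fe3+-heme in 50 mM Tris pH 8.0, 50 mM KCl by stopped-flow inside an anaerobic chamber, 1 cm path, 20 °C, 406 nm. Each kobs is the mean of 5–7 traces fit to a single exponential. Eq 1 fit of kobs versus apoprotein concentration gave k2/k1 and kcoord, with k′heme ≈ kcoord/(k2/k1). Kd is the myoglobin-assay off rate divided by k′heme.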

[12] = tested on: HO2tail(C265A)^R; experiment: Fe^3+-heme off rate, apo-H64Y/V68F-myoglobin assay, HO2tail; type: binding, human; conditions: 2 μM heme-bound protein, 20 μM apo-H64Y/V68F-myoglobin, 20 °C
How it was run: as §1

[13] = tested on: HO2tail(C265A/C282A)^R; experiment: Heme binding to HO2tail; parameters: species or system human; conditions: data not shown
[14] = tested on: HO2tail^R; experiment: Fe^3+-heme off rate, apo-H64Y/V68F-myoglobin assay, HO2tail^R; type: binding, human; conditions: double-exponential, 20 °C
How it was run: as §1

[15] = target: T6, HO2core (human HO2 residues 1–248) (Homo sapiens, UniProt P30519); experiment: Fe^3+-heme difference titration with HO2core; type: binding; conditions: read-out: Kd (titrations); 2 μM HO2core; 50 mM Tris pH 8.0, 50 mM KCl, 20 °C, anaerobic; quadratic fit
T6 sequence (P30519 1-248): T5 sequence (P30519 1-248)

[16] = target: T1, HO2tail(C282A)^R; experiment: Fe^3+-heme on rate, anaerobic stopped flow, HO2tail; type: binding
How it was run: as §3

[17] = tested on: HO2tail(C265A)^R; experiment: Pyridine hemochrome assay of bound heme, HO2tail; type: binding, human; conditions: after excess Fe^3+-heme and removal of unbound heme
How it was run: as §2

[18] = fit of eq 1 to kobs vs apoprotein concentration
[19] = read-out: Kd (k-heme/k′heme), calculated from off and on rates

SMILES: C=CC1=C(C)c2cc3[n-]c(cc4[n-]c(cc5nc(cc1n2)C(C)=C5C=C)c(C)c4CCC(=O)O)c(CCC(=O)O)c3C.[Fe+2] [Fe^3+-heme]
- off rate [1]: 0.0015 s⁻¹
- k-heme (off rate) [2]: 0.0023 ± 0.0001 s⁻¹
- hemes bound per monomer of protein [3]: 2.1 ± 0.1 hemes per monomer of protein
- hemes bound per monomer of protein [4]: 1.4 ± 0.3 hemes per monomer of protein
- k-heme (off rate), fast phase ([5]; fast phase, assigned to Cys265): 0.0031 ± 0.0002 s⁻¹
- k-heme (off rate), slow phase ([5]; slow phase, assigned to His45 at the core): 0.00054 ± 0.00006 s⁻¹
- heme bound per monomer of protein [6]: 0.8 ± 0.2 heme per monomer of protein
- Kd [7]: 90 ± 30 nM
- k′heme (apparent second-order rate constant, kcoord/(k2/k1)) [8]: 6.9e+06 M⁻¹ s⁻¹
- Kd [9]: 900 ± 300 nM
- difference in binding affinity between the sites (core His45 vs tail Cys265) ([10]; Fe^3+-heme difference titrations): ~ 6 fold
- difference in binding affinity between the sites (core His45 vs tail Cys265) ([10]; kinetic experiments): 2–5 fold
- k′heme (apparent second-order rate constant, kcoord/(k2/k1)) ([11]; 406 nm, 20 °C, anaerobic): 6.4e+06 M⁻¹ s⁻¹
- k2/k1 [11, 18]: 14.1 ± 0.3 µM
- kcoord [11, 18]: 91 ± 1 s⁻¹
- Kd [11, 19]: 0.2 nM
- k-heme (off rate) [12]: 0.0055 ± 0.0005 s⁻¹
- Fe^3+-heme binding (in words) [13]: did not bind
- k-heme (off rate), fast phase ([14]; fast phase, assigned to Cys282): 0.0086 ± 0.003 s⁻¹
- k-heme (off rate), slow phase ([14]; slow phase, assigned to Cys265): 0.0023 ± 0.0004 s⁻¹
- Kd [15]: 14 ± 4 nM
- k′heme (apparent second-order rate constant, kcoord/(k2/k1)) ([16]; 406 nm, 20 °C, anaerobic): 7.6e+06 M⁻¹ s⁻¹
- k2/k1 [16, 18]: 14 ± 4 µM
- kcoord [16, 18]: 110 ± 10 s⁻¹
- Kd [16, 19]: 0.3 nM
- heme bound per monomer of protein [17]: 0.74 ± 0.03 heme per monomer of protein
